How the values were obtained:
Format in all cases: functional
[1] = test system: UO-31; assay: Antitumor activity against human UO31 cells after 48 hrs by SRB assay; conditions: UO-31, 48 h
Outline: (§1)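 NCI-60 protocol. Cells were grown in RPMI 1640 with 5% FBS and 2 mM L-glutamine, plated at 5000–40,000 cells/well, and preincubated 24 h at 37 °C, 5% CO2. Time-zero plates were TCA-fixed. Compounds were in DMSO and incubated 48 h. Fixation used cold TCA (final 16% for suspension SR; final 10% for adherent lines 2-7). Plates were stained with 0.4% SRB in 1% acetic acid, solubilized in 10 mM Tris base, and read at 515 nm. Percent growth was calculated from Tz, C and Ti.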

[2] = test system: A549; assay: Antitumor activity against human A549 cells after 48 hrs by SRB assay; conditions: A549, 48 h
Outline: (§2)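 Cells grown in RPMI 1640 with 5% FBS and 2 mM L-glutamine and seeded at 5000–40,000 cells/well according to doubling time. They were preincubated 24 h at 37 °C, 5% CO2, then exposed to DMSO-solubilized compound for 48 h. Adherent cells were fixed with cold TCA (10% final), suspension cells with 16% final. Stained with 0.4% SRB; absorbance at 515 nm. Percent growth calculated against time-zero and control plates.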

[3] = test system: NCI-H322M; assay: Antitumor activity against human NCI-H322M cells after 48 hrs by SRB assay; outline: as §2
[4] = test system: MOLT-4; assay: Antitumor activity against human MOLT4 cells after 48 hrs by SRB assay; conditions: MOLT-4, 48 h; outline: as §2
[5] = test system: NCI-H226; assay: Antitumor activity against human NCI-H226 cells after 48 hrs by SRB assay; conditions: NCI-H226, 48 h; outline: as §2
[6] = test system: OVCAR-5; assay: Antitumor activity against human OVCAR5 cells after 48 hrs by SRB assay; conditions: OVCAR-5, 48 h; outline: as §2
[7] = test system: RPMI-8226; assay: Antitumor activity against human RPMI8226 cells after 48 hrs by SRB assay; conditions: RPMI-8226, 48 h; outline: as §2
[8] = test system: MDA-MB-231; assay: Antitumor activity against human MDA-MB-231 cells after 48 hrs by SRB assay; conditions: MDA-MB-231, 48 h; outline: as §2
[9] = test system: MDA-MB-435; assay: Antitumor activity against human MDA-MB-435 cells after 48 hrs by SRB assay; conditions: MDA-MB-435, 48 h; outline: as §2
[10] = test system: NCI-H522; assay: Antitumor activity against human NCI-H522 cells after 48 hrs by SRB assay; conditions: NCI-H522, 48 h; outline: as §2
[11] = test system: RXF 393; assay: Antitumor activity against human RXF393 cells after 48 hrs by SRB assay; conditions: RXF 393, 48 h; outline: as §2
[12] = test system: OVCAR-8; assay: Antitumor activity against human OVCAR8 cells after 48 hrs by SRB assay; conditions: OVCAR-8, 48 h; outline: as §2
[13] = test system: SF-268; assay: Antitumor activity against human SF268 cells after 48 hrs by SRB assay; conditions: SF-268, 48 h; outline: as §2
[14] = test system: SW-620; assay: Antitumor activity against human SW620 cells after 48 hrs by SRB assay; conditions: SW-620, 48 h; outline: as §1
[15] = test system: SF-295; assay: Antitumor activity against human SF295 cells after 48 hrs by SRB assay; conditions: SF-295, 48 h; outline: as §2
[16] = test system: OVCAR-4; assay: Antitumor activity against human OVCAR4 cells after 48 hrs by SRB assay; conditions: OVCAR-4, 48 h; outline: as §2
[17] = test system: A498; assay: Antitumor activity against human A498 cells after 48 hrs by SRB assay; conditions: A498, 48 h; outline: as §2
[18] = test system: DU-145; assay: Antitumor activity against human DU145 cells after 48 hrs by SRB assay; conditions: DU-145, 48 h; outline: as §2
[19] = test system: EKVX; assay: Antitumor activity against human EKVX cells after 48 hrs by SRB assay; outline: as §2
[20] = test system: CCRF-CEM; assay: Antitumor activity against human CCRF-CEM cells after 48 hrs by SRB assay; outline: as §2
[21] = test system: HOP-92; assay: Antitumor activity against human HOP92 cells after 48 hrs by SRB assay; conditions: HOP-92, 48 h; outline: as §2
[22] = test system: T47D; assay: Antitumor activity against human T47D cells after 48 hrs by SRB assay; outline: as §1
[23] = test system: HOP-62; assay: Antitumor activity against human HOP62 cells after 48 hrs by SRB assay; conditions: HOP-62, 48 h; outline: as §2
[24] = test system: LOX IMVI; assay: Antitumor activity against human LOXIMVI cells after 48 hrs by SRB assay; outline: as §2
[25] = test system: MDA-MB-468; assay: Antitumor activity against human MDA-MB-468 cells after 48 hrs by SRB assay; conditions: MDA-MB-468, 48 h; outline: as §2
[26] = test system: SK-OV-3; assay: Antitumor activity against human SKOV3 cells after 48 hrs by SRB assay; conditions: SK-OV-3, 48 h; outline: as §2
[27] = test system: MCF7; assay: Antitumor activity against human MCF7 cells after 48 hrs by SRB assay; conditions: MCF7, 48 h; outline: as §2
[28] = test system: HCC 2998; assay: Antitumor activity against human HCC2998 cells after 48 hrs by SRB assay; conditions: HCC 2998, 48 h; outline: as §2
[29] = test system: 786-0; assay: Antitumor activity against human 786-0 cells after 48 hrs by SRB assay; conditions: 786-0, 48 h; outline: as §2
[30] = read-out: LC50 (the source's name)

Compound: Clc1ccc(-c2nc3sc(C4CC4)nn3c2Br)cc1
- GI50 [1]: 16.4 µM
- TGI [1]: > 100 µM
- CC50 [1, 30]: > 100 µM
- GI50 [2]: 7.42 µM
- TGI [2]: > 100 µM
- CC50 [2, 30]: > 100 µM
- GI50 [3]: 43.4 µM
- TGI [3]: > 100 µM
- CC50 [3, 30]: > 100 µM
- GI50 [4]: 2970 nM
- TGI [4]: > 100 µM
- CC50 [4, 30]: > 100 µM
- GI50 [5]: 4.99 µM
- TGI [5]: > 100 µM
- CC50 [5, 30]: > 100 µM
- GI50 [6]: 31.9 µM
- TGI [6]: > 100 µM
- CC50 [6, 30]: > 100 µM
- GI50 [7]: 3.22 µM
- TGI [7]: > 100 µM
- CC50 [7, 30]: > 100 µM
- GI50 [8]: 6.59 µM
- TGI [8]: > 100 µM
- CC50 [8, 30]: > 100 µM
- GI50 [9]: 6.08 µM
- TGI [9]: > 100 µM
- CC50 [9, 30]: > 100 µM
- GI50 [10]: 5.31 µM
- TGI [10]: 55.4 µM
- CC50 [10, 30]: > 100 µM
- GI50 [11]: 2930 nM
- TGI [11]: 14.8 µM
- CC50 [11, 30]: > 100 µM
- GI50 [12]: 5.76 µM
- TGI [12]: > 100 µM
- CC50 [12, 30]: > 100 µM
- GI50 [13]: 19.3 µM
- TGI [13]: > 100 µM
- CC50 [13, 30]: > 100 µM
- GI50 [14]: 6.88 µM
- TGI [14]: > 100 µM
- CC50 [14, 30]: > 100 µM
- GI50 [15]: 5.04 µM
- TGI [15]: > 100 µM
- CC50 [15, 30]: > 100 µM
- GI50 [16]: 12.7 µM
- TGI [16]: 82.1 µM
- CC50 [16, 30]: > 100 µM
- GI50 [17]: 30.8 µM
- TGI [17]: > 100 µM
- CC50 [17, 30]: > 100 µM
- GI50 [18]: 19.2 µM
- TGI [18]: > 100 µM
- CC50 [18, 30]: > 100 µM
- GI50 [19]: 5.22 µM
- TGI [19]: > 100 µM
- CC50 [19, 30]: > 100 µM
- GI50 [20]: 3.66 µM
- TGI [20]: > 100 µM
- CC50 [20, 30]: > 100 µM
- GI50 [21]: 5.59 µM
- TGI [21]: 37.9 µM
- CC50 [21, 30]: > 100 µM
- GI50 [22]: 4.49 µM
- TGI [22]: 73.5 µM
- CC50 [22, 30]: > 100 µM
- GI50 [23]: 38.1 µM
- TGI [23]: > 100 µM
- CC50 [23, 30]: > 100 µM
- GI50 [24]: 9.2 µM
- TGI [24]: > 100 µM
- CC50 [24, 30]: > 100 µM
- GI50 [25]: 2950 nM
- TGI [25]: > 100 µM
- CC50 [25, 30]: > 100 µM
- GI50 [26]: 35 µM
- TGI [26]: > 100 µM
- CC50 [26, 30]: > 100 µM
- GI50 [27]: 8.18 µM
- TGI [27]: > 100 µM
- CC50 [27, 30]: > 100 µM
- GI50 [28]: 8.19 µM
- TGI [28]: > 100 µM
- CC50 [28, 30]: > 100 µM
- GI50 [29]: 13.6 µM
- TGI [29]: > 100 µM
- CC50 [29, 30]: > 100 µM

Source: ChEMBL document CHEMBL1821594, “Synthesis and anticancer evaluation of novel 2-cyclopropylimidazo[2,1-b][1,3,4]-thiadiazole derivatives” (2011)
